STAT3 inh-1: reduces IL-6 driven STAT3 reporter signal; 190,000 tested, 0.89% active; U3A cells, IL-6 STAT3-luciferase reporter, luminescence; host cell line lacks STAT1; inhibition, % at 5.5 µM;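 active means inhibition above the mean inhibition across all screened compounds plus 3 SD, cut at about 44% in these data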;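 further: 0% = DMSO only wells and 100% = 100 µM nifuroxazide control wells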
Hep lipid drop: modulators of hepatic lipid droplet formation; AML12 mouse hepatocytes, oleate lipid droplets, BODIPY imaging; inhibition, % at 6.5 µM; 240,000 tested, 0.4% active; AID 1656;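 active means lipid droplet intensity inhibited by at least 50%, with more than 500 cells counted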
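System: AML12 hepatocytes (mouse). Probe or stimulus: oleic acid at 100 µM to induce lipid droplet formation. Times: overnight treatment with compound plus oleate. Detection: Image-based BODIPY and DAPI two-channel analysis. Evaluation: percent inhibition of filter-corrected integrated lipid droplet intensity per well.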
STAT1 inh: STAT1 signaling inhibition. NIH 3T3 STAT1-luciferase reporter, IFN-gamma, luminescence. inhibition, % at 5.5 µM. 200,000 tested, 0.35% active;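 active means inhibition above a set limit, the mean inhibition across all tested compounds plus 3 SD, cut at about 34% in these data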;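 further: 0% = IFN-gamma with DMSO and 100% = IFN-gamma with 300 µM nifuroxazide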
H9c2 TAG inh: inhibitors of triacylglycerol accumulation; 230,000 tested, 0.66% active; inhibition, % at 12.5 µM; H9c2 cells, Nile Red lipid (TAG) fluorescence; cells loaded with 200 µM oleic acid; AID 651582;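 active means pattern-corrected inhibition of lipid staining of at least 50% with the nuclear-stain viability signal not falling by more than 50%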;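 further: 0% = DMSO wells and 100% = triacsin C control wells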
PPC-1+TRAIL kill: kills PPC-1 cancer cells in the presence of TRAIL. PPC-1 cells + TRAIL, ATPLite viability luminescence. cell killing (% activity), % at 4 µM or 5 µM. 220,000 tested, 0.41% active;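 active means cell killing above 50% in the first pass at 4 µM, then a duplicate retest at 5 µM averaging 50% or more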;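 further: plate controls were cells with TRAIL plus DMSO for no effect and medium-only wells lacking cells for full effect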
Platelet DG rel: platelet dense granule release activity; human platelet-rich plasma, SFLLRN dense granule ATP release, luminescence; inhibition, %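 (compounds screened at 7.5 µM in platelet-rich plasma)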; 300,000 tested, 0.22% active;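 active means mean replicate score, as percent of positive control, at or above 50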
STAT3 inh-2: STAT3 inhibition, confirmation assay | inhibition, % at 5.7 µM | U3A cells, IL-6 STAT3 luciferase reporter, luminescence; cell line lacks STAT1 | shares compounds with STAT3 inh-1 | 1,200 tested, 45% active;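 active means inhibition above the hit cutoff computed for the primary STAT3 screen, cut at about 44% in these data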;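 further: 0% = IL-6 plus DMSO and 100% = IL-6 plus nifuroxazide control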
NFkB inh 2: inhibits NF-kappaB, counter-screen to STAT3 inhibitors | shares compounds with STAT3 inh-1 | HEK293T NF-kB luciferase reporter, TNF-alpha induced | inhibition, % at 5.7 µM | 1,200 tested, 36% active | AID 1308;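 active means inhibition above the mean of solvent-only control wells plus 3 SD, cutoff set per campaign, cut at about 13% in these data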;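 further: 0% = TNF-alpha with DMSO and 100% = TNF-alpha with MG high control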
STAT1 inh STAT3c: counter-screen for STAT3 inhibitors: STAT1 inhibition | shares compounds with STAT3 inh-1 | NIH 3T3 STAT1-luciferase reporter, IFN-gamma induced, luminescence | inhibition, % at 5.7 µM | 1,200 tested, 27% active | AID 1317;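 active means inhibition above the mean plus 3 SD of solvent-only control wells, limit set per screening run, cut at about 16% in these data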;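 further: 0% = DMSO with IFN-gamma and 100% = nifuroxazide control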
Numbers without * were called inactive; ? = inconclusive; . = no result given. Sampled rows, rich in hits. Any-hit rate of the full collection: about 1.5%.

SMILES	STAT3 inh-1	Hep lipid drop	STAT1 inh	H9c2 TAG inh	PPC-1+TRAIL kill	Platelet DG rel	STAT3 inh-2	NFkB inh 2	STAT1 inh STAT3c
CCn1nnc(NC(=O)c2cccnc2)n1	16	.	8	-6	8	?	.	.	.
Cc1cc(N/N=C/c2ccc(O)c(C)c2O)nc(-c2ccccc2O)n1	3	25	-25	.	64*	-3	.	.	.
Cc1nn(Cc2ccccc2Cl)c(C)c1NC(=O)C1C2CCC(O2)C1C(=O)O (stereo unspecified)	3	-1	5	21	-5	1	.	.	.
COC(=O)[C@]1(CC(C)C)N[C@H](c2ccc(SC3CCCCC3)c(OC)c2)[C@@H]2C(=O)N(C)C(=O)[C@@H]21	.	.	.	20	.	6	.	.	.
CC(C)(C)CNC(=O)C1(C)CCN1C(=O)c1ccccc1CCc1ccccc1 (stereo unspecified)	.	.	.	18	.	.	.	.	.
CC(C)(C)OC(=O)N(CCc1ccccc1)Cc1cccc(OCc2cccc(NC(=O)c3ccccc3)c2)c1	.	.	.	-5	.	.	.	.	.
Cc1cc(C(=O)N/N=C/c2ccc3c(c2)OCO3)c(C)o1	5	-13	-16	0	34	12	.	.	.
Clc1ccccc1-c1nnc(-c2ccc3c(c2)OCO3)o1	44*	-6	-14	-8	47	23	11	-26	-106
Cc1ccc(OCCN2CCN(c3ncnc4sc(C)c(C)c34)CC2)cc1	79*	-18	24	.	0	10	81*	26*	25*
O=C(NCc1ccc(Cl)c(Cl)c1)c1cc(C2CCCCN2C(=O)c2cccs2)on1 (stereo unspecified)	.	.	.	-27	.	.	.	.	.
Cc1cccc(Cn2c(NCCO)nc3c2c(=O)n(C)c(=O)n3C)c1	52*	.	19	.	12	2	35	10	20*
Cc1cc(NCCCCCCCNc2cc(C)nc3cc([N+](=O)[O-])ccc23)c2ccc([N+](=O)[O-])cc2n1	.	.	.	46	.	.	.	.	.
O=C(Nc1nc2c(s1)CCCC2)C1COc2ccccc2O1 (stereo unspecified)	73*	24	20	6	19	1	34	-8	-104
O=C(c1cc2nc(-c3ccc(F)cc3)cc(C(F)(F)F)n2n1)N1CCCCC1c1cccnc1 (stereo unspecified)	57*	-5	35*	-13	15	0	.	.	.
Cc1cc(N2CCCCC2)n2ncc(-c3ccccc3)c2n1	48*	0	-12	7	37	-13	.	.	.
O=C(Nc1ccccc1)c1cc2ccccc2o1	44*	-4	-49	-23	32	44	10	-43	-120
Cc1c(C(C)C)c(=O)n(-c2ccc(S(=O)(=O)NCc3ccccc3)cc2)n1C	81*	-7	28	-3	20	-10	80*	30*	21*
CN1C=CC(C(C(N)=O)c2ccccc2)c2ccccc21 (stereo unspecified)	.	.	.	19	.	.	.	.	.
C=CCN=c1scc(-c2ccc3c(c2)NC(=O)CO3)n1/N=C(\C)c1ccccn1	75*	1	21	28	14	.	74*	18*	22*
Cc1ccc(N2CC(C(=O)OCC(=O)Nc3c(C)cccc3C)CC2=O)cc1 (stereo unspecified)	.	.	.	7	.	.	.	.	.
COC(=O)COc1ccc(S(=O)(=O)NCc2ccncc2)cc1	63*	-31	20	.	13	0	54*	5	19*
CCCOc1ccc(Cn2cnc3ccccc32)cc1	48*	-3	15	.	3	.	29	-1	7
Cc1nc(CC(=O)NNS(=O)(=O)c2cccc(Cl)c2Cl)cs1	.	.	.	-9	.	.	.	.	.
CNc1cccc(-c2cccc(C(=O)N3CCOCC3)c2)n1	.	.	.	-9	.	.	.	.	.
CC[n+]1ccccc1/C=C/c1ccc(N(C)C)cc1	68*	-2	31	-39	27	6	60*	4	14
CN(C(=O)c1ccccc1)c1nc2ccccc2s1	56*	.	-42	-21	49	2	10	-38	-120

Source: PubChem BioAssay (several laboratories)
